ChEMBL document CHEMBL4689842, “EUbOPEN Chemogenomics Library wave 1” (2021)

Tested on: U2OS
Experiment: Multiplex assay against U2OS
Type: toxicity, cell-based
Conditions: human
Summary of the method: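 Cells were classed with CellPathfinder machine-learning gating, first as Hoechst high-intensity objects or normal cells, then (normal cells) as healthy, pyknosed or fragmented nuclei, and finally (pyknosed cells) as mitotic or apoptotic. Staining of live cells at seeding used Hoechst33342, BioTracker Green Microtubule Cytoskeleton Dye, MitoTracker Red and Annexin V Alexa Fluor 680, with imaging on a CQ1 microscope at 37°C and 5% CO2 after compound addition. Tubulin, mitochondrial-mass and membrane-permeability phenotypes are per cents of healthy-nucleus cells.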

[1] = 12 h, 1 µM, compound concentration 1 uM, replicate 1
[2] = 12 h, 1 µM, compound concentration 1 uM, replicate 2
[3] = 12 h, 10 µM, compound concentration 10 uM, replicate 1
[4] = 12 h, 10 µM, compound concentration 10 uM, replicate 2
[5] = 24 h, 1 µM, compound concentration 1 uM, replicate 1
[6] = 24 h, 1 µM, compound concentration 1 uM, replicate 2
[7] = 24 h, 10 µM, compound concentration 10 uM, replicate 1
[8] = 24 h, 10 µM, compound concentration 10 uM, replicate 2
[9] = 48 h, 1 µM, compound concentration 1 uM, replicate 1
[10] = 48 h, 1 µM, compound concentration 1 uM, replicate 2
[11] = 48 h, 10 µM, compound concentration 10 uM, replicate 1
[12] = 48 h, 10 µM, compound concentration 10 uM, replicate 2

Structure (SMILES): COc1ccc(-c2ccc3ncc4c(c3c2)n(-c2ccc(N3CCNCC3)c(C(F)(F)F)c2)c(=O)n4C)cn1.O=C(O)/C=C\C(=O)O [BGT-226]
- Population Apoptotic (%) [1]: 86%
- Population Fragmented Nuclei (%) [1]: 50%
- Population Healthy Nuclei (%) [1]: 10%
- Population Hoechst High Intensity Objects (%) [1]: 14%
- Population Membrane Permeable-Phenotype (%) [1]: 58%
- Population Mitotic Cells (%) [1]: 13%
- Population Normal (%) [1]: 85%
- Population Pyknosed Nuclei (%) [1]: 38%
- Total Cell Count [1]: 182
- Population Apoptotic (%) [2]: 81%
- Population Fragmented Nuclei (%) [2]: 24%
- Population Healthy Nuclei (%) [2]: 45%
- Population Hoechst High Intensity Objects (%) [2]: 17%
- Population Membrane Permeable-Phenotype (%) [2]: 70%
- Population Mitochondria Different-Phenotype (%) [2]: 94%
- Population Mitotic Cells (%) [2]: 18%
- Population Normal (%) [2]: 82%
- Population Pyknosed Nuclei (%) [2]: 29%
- Population Tubulin-Different-Phenotype (%) [2]: 94%
- Total Cell Count [2]: 45
- Population Apoptotic (%) [3]: 97%
- Population Fragmented Nuclei (%) [3]: 33%
- Population Healthy Nuclei (%) [3]: 1%
- Population Hoechst High Intensity Objects (%) [3]: 13%
- Population Membrane Permeable-Phenotype (%) [3]: 50%
- Population Mitochondria Different-Phenotype (%) [3]: 50%
- Population Mitotic Cells (%) [3]: 2%
- Population Normal (%) [3]: 86%
- Population Pyknosed Nuclei (%) [3]: 65%
- Population Tubulin-Different-Phenotype (%) [3]: 50%
- Total Cell Count [3]: 258
- Population Apoptotic (%) [4]: 100%
- Population Fragmented Nuclei (%) [4]: 70%
- Population Healthy Nuclei (%) [4]: 9%
- Population Hoechst High Intensity Objects (%) [4]: 62%
- Population Membrane Permeable-Phenotype (%) [4]: 24%
- Population Mitochondria Different-Phenotype (%) [4]: 32%
- Population Mitotic Cells (%) [4]: 0%
- Population Normal (%) [4]: 37%
- Population Pyknosed Nuclei (%) [4]: 19%
- Population Tubulin-Different-Phenotype (%) [4]: 24%
- Total Cell Count [4]: 675
- Population Apoptotic (%) [5]: 98%
- Population Fragmented Nuclei (%) [5]: 47%
- Population Healthy Nuclei (%) [5]: 5%
- Population Hoechst High Intensity Objects (%) [5]: 14%
- Population Membrane Permeable-Phenotype (%) [5]: 75%
- Population Mitochondria Different-Phenotype (%) [5]: 87%
- Population Mitotic Cells (%) [5]: 1%
- Population Normal (%) [5]: 85%
- Population Pyknosed Nuclei (%) [5]: 47%
- Population Tubulin-Different-Phenotype (%) [5]: 75%
- Total Cell Count [5]: 181
- Population Apoptotic (%) [6]: 83%
- Population Fragmented Nuclei (%) [6]: 20%
- Population Healthy Nuclei (%) [6]: 40%
- Population Hoechst High Intensity Objects (%) [6]: 30%
- Population Membrane Permeable-Phenotype (%) [6]: 66%
- Population Mitochondria Different-Phenotype (%) [6]: 91%
- Population Mitotic Cells (%) [6]: 16%
- Population Normal (%) [6]: 69%
- Population Pyknosed Nuclei (%) [6]: 40%
- Population Tubulin-Different-Phenotype (%) [6]: 91%
- Total Cell Count [6]: 43
- Population Apoptotic (%) [7]: 97%
- Population Fragmented Nuclei (%) [7]: 39%
- Population Healthy Nuclei (%) [7]: 0%
- Population Hoechst High Intensity Objects (%) [7]: 15%
- Population Membrane Permeable-Phenotype (%) [7]: 100%
- Population Mitochondria Different-Phenotype (%) [7]: 100%
- Population Mitotic Cells (%) [7]: 2%
- Population Normal (%) [7]: 84%
- Population Pyknosed Nuclei (%) [7]: 59%
- Population Tubulin-Different-Phenotype (%) [7]: 100%
- Total Cell Count [7]: 269
- Population Apoptotic (%) [8]: 100%
- Population Fragmented Nuclei (%) [8]: 79%
- Population Healthy Nuclei (%) [8]: 10%
- Population Hoechst High Intensity Objects (%) [8]: 64%
- Population Membrane Permeable-Phenotype (%) [8]: 69%
- Population Mitochondria Different-Phenotype (%) [8]: 60%
- Population Mitotic Cells (%) [8]: 0%
- Population Normal (%) [8]: 35%
- Population Pyknosed Nuclei (%) [8]: 9%
- Population Tubulin-Different-Phenotype (%) [8]: 60%
- Total Cell Count [8]: 614
- Population Fragmented Nuclei (%) [9]: 45%
- Population Healthy Nuclei (%) [9]: 3%
- Population Hoechst High Intensity Objects (%) [9]: 22%
- Population Membrane Permeable-Phenotype (%) [9]: 80%
- Population Mitochondria Different-Phenotype (%) [9]: 80%
- Population Normal (%) [9]: 77%
- Population Pyknosed Nuclei (%) [9]: 50%
- Population Tubulin-Different-Phenotype (%) [9]: 80%
- Total Cell Count [9]: 185
- Population Apoptotic (%) [10]: 100%
- Population Fragmented Nuclei (%) [10]: 25%
- Population Healthy Nuclei (%) [10]: 35%
- Population Hoechst High Intensity Objects (%) [10]: 34%
- Population Membrane Permeable-Phenotype (%) [10]: 90%
- Population Mitochondria Different-Phenotype (%) [10]: 90%
- Population Mitotic Cells (%) [10]: 0%
- Population Normal (%) [10]: 65%
- Population Pyknosed Nuclei (%) [10]: 39%
- Population Tubulin-Different-Phenotype (%) [10]: 90%
- Total Cell Count [10]: 43
- Population Apoptotic (%) [11]: 97%
- Population Fragmented Nuclei (%) [11]: 40%
- Population Healthy Nuclei (%) [11]: 3%
- Population Hoechst High Intensity Objects (%) [11]: 18%
- Population Membrane Permeable-Phenotype (%) [11]: 71%
- Population Mitochondria Different-Phenotype (%) [11]: 85%
- Population Mitotic Cells (%) [11]: 2%
- Population Normal (%) [11]: 81%
- Population Pyknosed Nuclei (%) [11]: 55%
- Population Tubulin-Different-Phenotype (%) [11]: 85%
- Total Cell Count [11]: 260
- Population Apoptotic (%) [12]: 100%
- Population Fragmented Nuclei (%) [12]: 85%
- Population Healthy Nuclei (%) [12]: 12%
- Population Hoechst High Intensity Objects (%) [12]: 67%
- Population Membrane Permeable-Phenotype (%) [12]: 81%
- Population Mitochondria Different-Phenotype (%) [12]: 72%
- Population Mitotic Cells (%) [12]: 0%
- Population Normal (%) [12]: 32%
- Population Pyknosed Nuclei (%) [12]: 1%
- Population Tubulin-Different-Phenotype (%) [12]: 72%
- Total Cell Count [12]: 534

Structure (SMILES): C=CC(=O)Nc1ccc2[nH]c(=O)n(C3CCN(Cc4ccc(-c5nc6cc[nH]c(=O)c6cc5-c5ccccc5)cc4)CC3)c2c1 [Borussertib]
- Population Apoptotic (%) [1]: 25%
- Population Fragmented Nuclei (%) [1]: 5%
- Population Healthy Nuclei (%) [1]: 91%
- Population Hoechst High Intensity Objects (%) [1]: 3%
- Population Membrane Permeable-Phenotype (%) [1]: 12%
- Population Mitochondria Different-Phenotype (%) [1]: 35%
- Population Mitotic Cells (%) [1]: 75%
- Population Normal (%) [1]: 96%
- Population Pyknosed Nuclei (%) [1]: 2%
- Population Tubulin-Different-Phenotype (%) [1]: 29%
- Total Cell Count [1]: 158
- Population Apoptotic (%) [2]: 28%
- Population Healthy Nuclei (%) [2]: 87%
- Population Hoechst High Intensity Objects (%) [2]: 14%
- Population Membrane Permeable-Phenotype (%) [2]: 11%
- Population Mitochondria Different-Phenotype (%) [2]: 21%
- Population Mitotic Cells (%) [2]: 71%
- Population Normal (%) [2]: 85%
- Population Pyknosed Nuclei (%) [2]: 6%
- Population Tubulin-Different-Phenotype (%) [2]: 23%
- Total Cell Count [2]: 124
- Population Apoptotic (%) [3]: 54%
- Population Fragmented Nuclei (%) [3]: 2%
- Population Healthy Nuclei (%) [3]: 84%
- Population Hoechst High Intensity Objects (%) [3]: 4%
- Population Membrane Permeable-Phenotype (%) [3]: 24%
- Population Mitochondria Different-Phenotype (%) [3]: 18%
- Population Mitotic Cells (%) [3]: 45%
- Population Normal (%) [3]: 95%
- Population Pyknosed Nuclei (%) [3]: 13%
- Population Tubulin-Different-Phenotype (%) [3]: 38%
- Total Cell Count [3]: 190
- Population Apoptotic (%) [4]: 60%
- Population Fragmented Nuclei (%) [4]: 6%
- Population Healthy Nuclei (%) [4]: 77%
- Population Hoechst High Intensity Objects (%) [4]: 8%
- Population Membrane Permeable-Phenotype (%) [4]: 33%
- Population Mitochondria Different-Phenotype (%) [4]: 28%
- Population Mitotic Cells (%) [4]: 40%
- Population Normal (%) [4]: 91%
- Population Pyknosed Nuclei (%) [4]: 15%
- Population Tubulin-Different-Phenotype (%) [4]: 32%
- Total Cell Count [4]: 104
- Population Apoptotic (%) [5]: 36%
- Population Fragmented Nuclei (%) [5]: 1%
- Population Healthy Nuclei (%) [5]: 93%
- Population Hoechst High Intensity Objects (%) [5]: 2%
- Population Membrane Permeable-Phenotype (%) [5]: 8%
- Population Mitochondria Different-Phenotype (%) [5]: 22%
- Population Mitotic Cells (%) [5]: 63%
- Population Normal (%) [5]: 97%
- Population Pyknosed Nuclei (%) [5]: 5%
- Population Tubulin-Different-Phenotype (%) [5]: 34%
- Total Cell Count [5]: 220
- Population Apoptotic (%) [6]: 37%
- Population Fragmented Nuclei (%) [6]: 9%
- Population Healthy Nuclei (%) [6]: 84%
- Population Hoechst High Intensity Objects (%) [6]: 7%
- Population Membrane Permeable-Phenotype (%) [6]: 10%
- Population Mitochondria Different-Phenotype (%) [6]: 29%
- Population Mitotic Cells (%) [6]: 62%
- Population Normal (%) [6]: 92%
- Population Pyknosed Nuclei (%) [6]: 6%
- Population Tubulin-Different-Phenotype (%) [6]: 28%
- Total Cell Count [6]: 137
- Population Apoptotic (%) [7]: 66%
- Population Fragmented Nuclei (%) [7]: 6%
- Population Healthy Nuclei (%) [7]: 85%
- Population Hoechst High Intensity Objects (%) [7]: 2%
- Population Membrane Permeable-Phenotype (%) [7]: 13%
- Population Mitochondria Different-Phenotype (%) [7]: 19%
- Population Mitotic Cells (%) [7]: 33%
- Population Normal (%) [7]: 97%
- Population Pyknosed Nuclei (%) [7]: 7%
- Population Tubulin-Different-Phenotype (%) [7]: 26%
- Total Cell Count [7]: 238
- Population Apoptotic (%) [8]: 83%
- Population Fragmented Nuclei (%) [8]: 12%
- Population Healthy Nuclei (%) [8]: 76%
- Population Hoechst High Intensity Objects (%) [8]: 13%
- Population Membrane Permeable-Phenotype (%) [8]: 21%
- Population Mitochondria Different-Phenotype (%) [8]: 28%
- Population Mitotic Cells (%) [8]: 16%
- Population Normal (%) [8]: 86%
- Population Pyknosed Nuclei (%) [8]: 11%
- Population Tubulin-Different-Phenotype (%) [8]: 22%
- Total Cell Count [8]: 121
